This note sets out measurements from PubChem BioAssay.

Activity calls are given as the source filed them.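 The calls were made as follows, unless noted: active = viability at or below 10% of carrier control in both of two separate runs; inconclusive = viability at or below 10% in only one of the two runs; inactive = the rest.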

For orientation: viability means a read-out of living cells in per cent, often relative to untreated cells. As usually defined, the inhibition is the relative decrease from the control value, in per cent.

A short description of assay [1]: SK-BR-3 cell growth inhibitors, pilot screen, 24 h, human (AID 572).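 Also: compound exposure lasted between 18 and 24 h rather than exactly 24 h; 100% = carrier-treated control wells.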 Particulars: SK-BR-3 viability, CellTiter-Glo luminescence, at 10 µM, stronger effect = lower value.
Assay [2] in a line: HUVEC growth inhibition – cell-based, human, primary screen (AID 575;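 active = viability at or below 30% in both replicate assays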;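 also: 100% = median of untreated cell wells with 0.1% DMSO on each plate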). Particulars: HUVEC proliferation, CellTiter-Glo luminescence, 72 h; at 10 µM; stronger effect = lower value. The essentials: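 Test system: primary human umbilical vein endothelial cells. Quantity: 1250 cells/well. Compound: single 10 µM dose, 0.1% DMSO, from 5x medium stock. Timing: 72 h treatment at 37 °C. Detection: ATP-based CellTiter-Glo luminescent read. Benchmarks: vehicle and MePR control wells. Format: 384-well plates coated with collagen.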
On the technique in general: ATP-based viability assays read luminescence as a measure of living cells.

Assay [3] is described as follows: growth inhibitors of H69AR lung tumor, primary screen, human, duplicate replicates (AID 580;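 active = viability at or under a set limit in both replicates, limit being median viability minus 3 SD, cut at about 48% in these data, passing the limit was not always enough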;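 also: 100% = mean luminescence of untreated wells and 0% = no signal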). Particulars: H69AR lung tumor cells viability, ATP luminescence, 72 h; at 10 µM; stronger effect = lower value.
The nature of assay [4]: reversal of MRP1-mediated doxorubicin resistance, pilot screen, H69AR cells, doxorubicin co-treatment (AID 601;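 active = viability loss from added drug above about 55%, and viability with drug at most 40%, in both replicates, limit read from the data, passing the limit was not always enough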). Particulars: CellTiter-Glo, 72 h, at 10 µM; for differential viability (reversal): stronger effect = higher value.
A short description of assay [5]: 384-well plate pilot, post-Golgi transport modulator project, inhibition of yeast transport mutant growth (AID 636; in the data active = inhibition above about 31%). The following applies: absorbance 615 nm, about 18 h, stronger effect = higher value.
The nature of assay [6]: growth suppression of yeast trafficking mutant, preliminary HTS, modulators of trafficking downstream of Golgi apparatus project, 1536-format plate, OD 615 nm (AID 637; in the data active = inhibition above about 30%). Particulars: yeast transport mutant growth, absorbance 615 nm, 18 h; stronger effect = higher value.
Setting [7] is: H69AR cells + 2 uM doxorubicin, measured here: viability with 2 uM doxorubicin, stronger effect = lower value.
[8] abbreviates: H69AR cells, compound alone cytotoxicity.

Consider `O=C(Nc1ccncc1)C1c2ccccc2Oc2ccccc21`, for which the viability in assay [1] was 121% (inactive); in assay [2], 100% (inactive); in assay [3] it was 92.3% (inactive); in assay [4] (setting [7]), 101%; in assay [4] (setting [8]) it was 92.3%. Besides, the differential viability (reversal) in assay [4] (H69AR cells + 2 uM doxorubicin) was -8.33% (inactive). The inhibition in assay [5] is -2.3% (inactive); in assay [6] it was 14.4% (inactive).

With `CCC(C)(C)n1nnnc1C(c1cc2cc(C)ccc2[nH]c1=O)N1CCCC1` (stereo unspecified), the viability in assay [1] is 94% (inactive); in assay [2] it was 98.7% (inactive); in assay [3], 98.6% (inactive); in assay [4] (setting [7]), 89%; in assay [4] (setting [8]), 98.6%. The differential viability (reversal) in assay [4] (H69AR cells + 2 uM doxorubicin) was 9.6% (inactive). Further, the inhibition in assay [5] was -4.55% (inactive); in assay [6], 4.26% (inactive).

For the molecule `CCOC(=O)CNC(=O)CSc1nnnn1-c1cc(C)ccc1C`, the viability was 105% (inactive) in assay [1]; 105% (inactive) in assay [2]; 110% (inactive) in assay [3]; 98.1% in assay [4] (setting [7]); 110% in assay [4] (setting [8]). Moreover, the differential viability (reversal) in assay [4] (H69AR cells + 2 uM doxorubicin) is 12.1% (inactive). Besides, the inhibition in assay [5] is -2.08% (inactive); in assay [6], -1.48% (inactive).

Regarding `CC(=O)Nc1ccc(S(=O)(=O)N2CCN(c3cc(C)nc4ccccc34)CC2)cc1`, the viability is 103% (inactive) in assay [1]; 96.7% (inactive) in assay [2]; 87.1% (inactive) in assay [3]; 86.2% in assay [4] (setting [7]); 87.1% in assay [4] (setting [8]). The differential viability (reversal) in assay [4] (H69AR cells + 2 uM doxorubicin) was 0.84% (inactive). Also, the inhibition in assay [5] was -5.41% (inactive); in assay [6] it was -3.09% (inactive).

Turning to `CCCC1CCC(C(=O)Nn2cnc3ccccc3c2=O)CC1` (stereo unspecified), the viability in assay [1] was 101% (inactive); in assay [2], 108% (inactive); in assay [3] it was 91.7% (inactive); in assay [4] (setting [7]) it was 82%; in assay [4] (setting [8]), 91.7%. Also, the differential viability (reversal) in assay [4] (H69AR cells + 2 uM doxorubicin) was 9.62% (inactive). In addition, the values for the inhibition in assay [5] and in assay [6] were 1.17% (inactive) and 7.05% (inactive), respectively.

In the case of `CCOC(=O)c1[nH]c2cc(OC)c(OC)cc2c1NC(=O)C(C)N1CCN(Cc2ccccc2)CC1` (stereo unspecified), the viability is 73% (inactive) in assay [1]; 51.3% (inactive) in assay [2]; 59.2% (inactive) in assay [3]; 66.1% in assay [4] (setting [7]); 59.2% in assay [4] (setting [8]). In addition, the differential viability (reversal) in assay [4] (H69AR cells + 2 uM doxorubicin) was -6.81% (inactive). The figures for the inhibition in assay [5] and in assay [6] were -4.59% (inactive) and -5.09% (inactive), respectively.

`O=C(O)c1cccc(NC(=O)C23CC4CC(C2)CC(n2cnc(Cl)n2)(C4)C3)c1`: the viability in assay [1] is 122% (inactive); in assay [2] it was 105% (inactive); in assay [3], 96.9% (inactive); in assay [4] (setting [7]), 91.1%; in assay [4] (setting [8]) it was 96.9%. Further, the differential viability (reversal) in assay [4] (H69AR cells + 2 uM doxorubicin) was 5.78% (inactive). Moreover, the inhibition in assay [5] was -1.95% (inactive); in assay [6], 0.98% (inactive).

Turning to `CCOC(=O)c1oc2cc(OCC(N)=O)ccc2c(=O)c1-c1ccc(OC)c(OC)c1`, the viability was 65% (inactive) in assay [1]; 88.1% (inactive) in assay [2]; 99% (inactive) in assay [3]; 102% in assay [4] (setting [7]); 99% in assay [4] (setting [8]). In assay [4] (H69AR cells + 2 uM doxorubicin), the differential viability (reversal) was -2.63% (inactive). The inhibition in assay [5] was -7.67% (inactive); in assay [6], -0.55% (inactive).

As for `CCOC(=O)c1cc(-c2ccccc2)sc1N`, the viability in assay [1] is 129% (inactive); in assay [2], 71.1% (inactive); in assay [3] it was 81.3% (inactive); in assay [4] (setting [7]) it was 77.8%; in assay [4] (setting [8]), 81.3%. Also, the differential viability (reversal) in assay [4] (H69AR cells + 2 uM doxorubicin) was 3.5% (inactive). Further, the inhibition in assay [5] was -6% (inactive); in assay [6], -2% (inactive).

For the molecule `CCOC(=O)c1cc(C(C)(C)C)oc1CN`, the viability in assay [1] was 118% (inactive); in assay [2], 96.1% (inactive); in assay [3], 90.8% (inactive); in assay [4] (setting [7]), 92.5%; in assay [4] (setting [8]) it was 90.8%. For the same molecule, in assay [4] (H69AR cells + 2 uM doxorubicin), the differential viability (reversal) is -1.73% (inactive). The inhibition was -7.12% (inactive) in assay [5] and 9.35% (inactive) in assay [6].

On to `CCn1c(SCC(=O)c2ccc(C)cc2)nnc1-c1ccoc1C`, for which the viability in assay [1] is 89% (inactive); in assay [2], 114% (inactive); in assay [3], 108% (inactive); in assay [4] (setting [7]), 99.2%; in assay [4] (setting [8]), 108%. Besides, the differential viability (reversal) in assay [4] (H69AR cells + 2 uM doxorubicin) was 8.75% (inactive). The inhibition is -5.14% (inactive) in assay [5] and 0.36% (inactive) in assay [6].

As to `CCN1C(=O)CC(N2CCC(Nc3ccc(F)cc3)CC2)C1=O` (stereo unspecified), the viability in assay [1] was 78% (inactive); in assay [2], 93.5% (inactive); in assay [3] it was 92.3% (inactive); in assay [4] (setting [7]), 90.3%; in assay [4] (setting [8]), 92.3%. In addition, the differential viability (reversal) in assay [4] (H69AR cells + 2 uM doxorubicin) was 1.94% (inactive). Moreover, the inhibition in assay [5] was -0.65% (inactive); in assay [6], -0.98% (inactive).

As for `Fc1cccc(Nc2cc(-n3cccn3)ncn2)c1`, the viability in assay [1] is 95% (inactive); in assay [2] it was 72.5% (inactive); in assay [3] it was 89.6% (inactive); in assay [4] (setting [7]), 94.3%; in assay [4] (setting [8]), 89.6%. Moreover, the differential viability (reversal) in assay [4] (H69AR cells + 2 uM doxorubicin) is -4.63% (inactive). Also, the results for the inhibition in assay [5] and in assay [6] were -7.81% (inactive) and -4.76% (inactive), respectively.

For `CCOc1nc(OCC)nc(N2CCC(C)CC2)n1`, the viability in assay [1] was 91% (inactive); in assay [2] it was 108% (inactive); in assay [3] it was 84.9% (inactive); in assay [4] (setting [7]), 95.4%; in assay [4] (setting [8]), 84.9%. The differential viability (reversal) in assay [4] (H69AR cells + 2 uM doxorubicin) was -10.5% (inactive). The inhibition in assay [5] is -5% (inactive); in assay [6], 31.4% (active).

As to `N#CCC(=O)N1CCn2c1nc1ccccc12`, the viability in assay [1] was 99% (inactive); in assay [2], 95% (inactive); in assay [3], 87.7% (inactive); in assay [4] (setting [7]), 88.5%; in assay [4] (setting [8]), 87.7%. Further, the differential viability (reversal) in assay [4] (H69AR cells + 2 uM doxorubicin) was -0.78% (inactive). Also, the values for the inhibition in assay [5] and in assay [6] were 0.13% (inactive) and 0.33% (inactive), respectively.

In the case of `COc1ccc(-c2noc(CSc3nc4ccccc4c(=O)n3-c3ccccc3)n2)cc1OC`, the viability in assay [1] is 69% (inactive); in assay [2] it was 110% (inactive); in assay [3], 87.1% (inactive); in assay [4] (setting [7]) it was 80.7%; in assay [4] (setting [8]), 87.1%. The differential viability (reversal) in assay [4] (H69AR cells + 2 uM doxorubicin) was 6.39% (inactive). Besides, the inhibition in assay [5] was -9.04% (inactive); in assay [6], -0.55% (inactive).

For `CCNc1ccc(S(=O)(=O)C(F)(F)F)cc1NC(=O)C12CCC(CC1)C2`, the viability was 102% (inactive) in assay [1]; 102% (inactive) in assay [2]; 92.3% (inactive) in assay [3]; 95.7% in assay [4] (setting [7]); 92.3% in assay [4] (setting [8]). Also, in assay [4] (H69AR cells + 2 uM doxorubicin), the differential viability (reversal) is -3.33% (inactive). Besides, the inhibition is 1.78% (inactive) in assay [5] and 2% (inactive) in assay [6].
